Measurements as given in ChEMBL document CHEMBL1147039, “Disrupting antibiotic resistance propagation by inhibiting the conjugative DNA relaxase” (Proc Natl Acad Sci U S A, 2007).
Calls of active or inactive are those of the source. No cut-off for these calls is given here.

What was measured:
[1] = biological target: T1, Type IV secretion-like conjugative transfer relaxase protein TraI (Escherichia coli (strain SMS-3-5 / SECEC), UniProt B1LRJ1, Y16F); test: Inhibition of Escherichia coli F plasmid TraI relaxase Y16F mutant assessed as oriT ssDNA cleavage by competitive inhibition assay
Outline: (§1)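 Truncated F plasmid TraI (residues 1–300, Y16F) was expressed in E. coli at 30°C as an intein–chitin-binding-domain fusion, purified on chitin resin and released by DTT cleavage. Biotinylated oriT ssDNA was either fluorescein end-labelled or hybridised after the reaction to an end-labelled probe. Reactions ran at 37°C, were stopped with SDS/EDTA at 80°C, and were read on streptavidin-coated plates.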

[2] = biological target: T1, Type IV secretion-like conjugative transfer relaxase protein TraI; test: Inhibition of Escherichia coli F plasmid TraI relaxase Y16F mutant assessed as oriT ssDNA cleavage by uncompetitive inhibition assay; outline: as §1
[3] = tested on: Type IV secretion-like conjugative transfer relaxase protein TraI (Escherichia coli (strain SMS-3-5 / SECEC)), B1LRJ1 [Y16F]; test: (§2) Inhibition of Escherichia coli F plasmid TraI relaxase Y16F mutant assessed as oriT ssDNA cleavage at 200 nM
Escherichia coli [4] = test: Inhibition of conjugate DNA transfer between tetracycline-resistant F plasmid positive Escherichia coli JS10 to streptomycin-resistant F plasmid deficient Escherichia coli JS4; assay type: functional, organism-based
Outline: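 F+ donor and F− recipient E. coli were mixed 1:9 in dilute liquid medium with increasing inhibitor concentrations for 100 min. Inhibitor was removed before transconjugants were selected with antibiotics. Transconjugants were counted as colonies on agar, or by oxygen-biosensor fluorescence in antibiotic medium. EC50 for DNA transfer was derived from the counts.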

Escherichia coli [5] = test: Cytotoxicity against tetracycline-resistant F plasmid positive Escherichia coli JS10; assay type: functional, organism-based
Outline: (§3)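 Donor and recipient strains were kept separate and exposed to inhibitor for 100 min. Inhibitor was added at the start and removed before selection. Surviving cells were counted on antibiotic-selective agar plates, or in antibiotic-containing medium by an oxygen-quenched fluorophore gel assay in which fluorescence is proportional to live cells. EC50 was determined from cell counts.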

Escherichia coli [6] = test: Cytotoxicity against streptomycin-resistant F plasmid deficient Escherichia coli JS4; assay type: functional, organism-based; outline: as §3
Escherichia coli [7] = test: Selectivity ratio, ratio of EC50 for Escherichia coli JS4 to EC50 for Escherichia coli JS10; assay type: functional
Outline: (§4)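 Each ratio divides one EC50 by another. The EC50s come from 100-min inhibitor exposures: separate donor and recipient survival assays, and a 1:9 donor:recipient liquid mating assay. Viable or transconjugant cells were counted on selective agar or by oxygen-quenched fluorescence in antibiotic medium.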

Escherichia coli [8] = test: Selectivity ratio, ratio of EC50 for Escherichia coli JS10 to ratio of EC50 for inhibition of conjugate DNA transfer between Escherichia coli JS10 and Escherichia coli JS4; assay type: functional; outline: as §4
Escherichia coli [9] = test: Selectivity ratio, ratio of EC50 for Escherichia coli JS4 to ratio of EC50 for inhibition of conjugate DNA transfer between Escherichia coli JS10 and Escherichia coli JS4; assay type: functional; outline: as §4
[10] = tested on: Type IV secretion-like conjugative transfer relaxase protein TraI (Escherichia coli (strain SMS-3-5 / SECEC)), B1LRJ1 [Y16F]; test: as §2; remark: listed apart in the source
Escherichia coli [11] = test: Selectivity ratio, ratio of EC50 for inhibition of conjugate DNA transfer between Escherichia coli JS10 and Escherichia coli JS4 to EC50 for Escherichia coli JS10; assay type: functional; outline: as §4
[12] = substrate: O=P(O)(O)NP(=O)(O)O; test: Activity of Escherichia coli F plasmid TraI relaxase Y16F mutant assessed as oriT ssDNA cleavage; outline: as §1

**Q.** Which results are given for `O=P(O)(O)NP(=O)(O)O` [IMIDODIPHOSPHATE]?
**A.** Ki [1]: 2 nM; Ki [2]: 2.7 nM; Activity [3]: inactive; EC50 (Escherichia coli [4]): 10 µM; EC50 (Escherichia coli [5]): 0.43 µM; EC50 (Escherichia coli [6]): 620 µM; Ratio EC50 (Escherichia coli [7]): 1400; Ratio EC50 (Escherichia coli [8]): 0.014; Ratio EC50 (Escherichia coli [9]): 20

**Q.** What does the source list for `O=P(O)(O)C(Cl)(Cl)P(=O)(O)O` [CLODRONIC ACID]?
**A.** Ki [1]: 3 nM; Activity [3]: inactive; Activity [10]: Active; EC50 (Escherichia coli [4]): 0.11 µM; EC50 (Escherichia coli [5]): 9 µM; EC50 (Escherichia coli [6]): 3000 µM; Ratio EC50 (Escherichia coli [7]): 330; Ratio EC50 (Escherichia coli [11]): 0.013; Ratio EC50 (Escherichia coli [8]): 78; Ratio EC50 (Escherichia coli [9]): 26000

**Q.** Which Activity [3] does the source give for `NCCC(O)(P(=O)(O)O)P(=O)(O)O` [PAMIDRONIC ACID] here?
**A.** inactive

**Q.** And the Activity [10]?
**A.** inactive

**Q.** What about the EC50 (Escherichia coli [4]) of the same molecule?
**A.** > 10000 µM

**Q.** And the EC50 (Escherichia coli [5])?
**A.** > 10000 µM

**Q.** What about the EC50 (Escherichia coli [6]) of the same molecule?
**A.** > 10000 µM

**Q.** Which Activity [3] does the source give for `O=P(O)(O)CCCCP(=O)(O)O` here?
**A.** inactive

**Q.** Which Activity [3] does the source give for `CC1(C)S[C@@H]2[C@H](NC(=O)[C@H](N)c3ccccc3)C(=O)N2[C@H]1C(=O)O` here?
**A.** inactive

**Q.** What does the source list for `O=P(O)(O)CNCP(=O)(O)O` [IMINOBIS(METHYLPHOSPHONIC ACID)]?
**A.** Activity [3]: inactive; EC50 (Escherichia coli [4]): 0.58 µM; EC50 (Escherichia coli [5]): 0.016 µM; EC50 (Escherichia coli [6]): 5000 µM; Ratio EC50 (Escherichia coli [7]): 330000; Ratio EC50 (Escherichia coli [11]): 36; Ratio EC50 (Escherichia coli [8]): 0.028; Ratio EC50 (Escherichia coli [9]): 9000

**Q.** What does the source list for `CC(O)(P(=O)(O)O)P(=O)(O)O` [ETIDRONIC ACID]?
**A.** Ki [1]: 3 nM; Activity [3]: inactive; Activity [10]: Active; EC50 (Escherichia coli [4]): 0.33 µM; EC50 (Escherichia coli [5]): 10 µM; EC50 (Escherichia coli [6]): 370 µM; Ratio EC50 (Escherichia coli [7]): 38; Ratio EC50 (Escherichia coli [11]): 0.034; Ratio EC50 (Escherichia coli [8]): 30; Ratio EC50 (Escherichia coli [9]): 1100

**Q.** Which results are given for `NCCCCCC(O)(P(=O)(O)O)P(=O)(O)O`?
**A.** Activity [3]: inactive; Activity [10]: inactive

**Q.** What does the source list for `COP(=O)(OC)c1ccccc1P(=O)(OC)OC`?
**A.** Activity [3]: inactive; EC50 (Escherichia coli [4]): 14 µM; EC50 (Escherichia coli [5]): 0.068 µM; Ratio EC50 (Escherichia coli [7]): 1500000; Ratio EC50 (Escherichia coli [11]): 210; Ratio EC50 (Escherichia coli [8]): 0.0048; Ratio EC50 (Escherichia coli [9]): 7100

**Q.** Which Ki [1] does the source give for `O=P(O)(O)CP(=O)(O)O` [MEDRONIC ACID] here?
**A.** 3 nM

**Q.** What about the Activity [3] of the same molecule?
**A.** inactive

**Q.** What about the EC50 (Escherichia coli [4]) of the same molecule?
**A.** 0.35 µM

**Q.** What about the EC50 (Escherichia coli [5]) of the same molecule?
**A.** 0.51 µM

**Q.** What about the EC50 (Escherichia coli [6]) of the same molecule?
**A.** 870 µM

**Q.** And the “Ratio EC50” value (Escherichia coli [7])?
**A.** 1700

**Q.** And the “Ratio EC50” value (Escherichia coli [11])?
**A.** 0.68

**Q.** And the “Ratio EC50” value (Escherichia coli [8])?
**A.** 1.5

**Q.** What about the “Ratio EC50” value (Escherichia coli [9]) of the same molecule?
**A.** 20

**Q.** Which Activity [3] does the source give for `O=P(O)(O)CN(CP(=O)(O)O)CP(=O)(O)O` here?
**A.** inactive

**Q.** Which Activity [3] does the source give for `O=C(O)CN(CP(=O)(O)O)CP(=O)(O)O` here?
**A.** inactive

B1: Type IV secretion-like conjugative transfer relaxase protein TraI (Escherichia coli (strain SMS-3-5 / SECEC)), B1LRJ1 Y16F (protein)
chain: MMSIAQVRSAGSAGNFYTDKDNYYVLGSMGERWAGRGAEQLGLQGSVDKDVFTRLLEGRLPDGADLSRMQDGSNKHRPGYDLTFSAPKSVSMMAMLGGDKRLIDAHNQAVDFAVRQVEALASTRVMTDGQSETVLTGNLVMALFNHDTSRDQEPQLHTHAVVANVTQHNGEWKTLSSDKVGKTGFIENVYANQIAFGRLYREKLKEQVEALGYETEVVGKHGMWEMPGVPVEAFSGRSQTIREAVGEDASLKSRDVAALDTRKSKQHVDPEIKMTEWMQTLKETGFDIRAYRDAAEQRAYTRTQTPGPASQDGPDVQQAVTQAIAGLSERKVQFTYTDVLARTVGILPPEAGVIERARAGIDEAISREQLIPLDREKGLFTSGIHVLDELSVRALSRDIMKQNRVTVHPEKSVPRTAGYSDAVSVLAQDRPSLAIVSGQGGAAGQRERVAELVMMAREQGREVQIIAADRRSQMNLKQDERLSGELITGRRQLLEGMAFTPGSTVIVDQGEKLSLKETLTLLDGAARHNVQVLITDSGQRTGTGSALMAMKDAGVNTYRWQGGEQRPATIISEPDRNVRYARLAGDFAASVKAGEESVAQVSGVREQAILTQAIRSELKTQGVLGHQEVTMTALSPVWLDSRSRYLRDMYRPGMVMEQWNPETRSHDRYVIDRVTAQSHSLTLRDAQGETQVVRISSLDSSWSLFRPEKMPVADGERLRVTGKIPGLRVSGGDRLQVASVSEDAMTVVVPGRAEPASLPVADSPFTALKLENGWVETPGHSVSDSAKVFAAVTQMAMDNATLNGLARSGRDVRLYSSLDETRTAEKLARHPSFTVVSEQIKAHAGETSLETSISLQKAGLHTPAQQAIHLALPVLESKKLAFSMVDLLTEAKSFAAEGTGFTELGGEINAQIKRGDLLYVDVAKGYGTGLLVSRASYEAEKSILRHILEGKEAVTPLMERVPGELMEKLTSGQRAATRMILETSDRFTVVQGYAGVGKTTQFRAVMSAVNMLPESMRPRVVGLGPTHRAVGEMRSAGVDAQTLASFLHDTQLQQRSGETPDFSNTLFLLDESSMVGNTDMARAYALIAAGGGRAVASGDTDQLQAIAPGQPFRLQQTRSAADVAIMKEIVRQTPELREAVYNLINRDVERALSGLERVKPSQVPRLEGAWAPEHSVMEFSHSQEAKLAEAQQKAMLKGEAFPDVPMTLYEAIVRDYTGRTPEAREQTLIVTHLNEDRRVLNSMIHDAREKAGELGKEQVMVPVLNTANIRDGELRRLSTWETHRDALVLVDNVYHRIAGISKDDGLITLEDAEGNTRLISPREAVAEGVTLYTPDTIRVGTGDRMRFTKSDRERGYVANSVWTVTAVSGDSVTLSDGQQTRVIRPGQERAEQHIDLAYAITAHGAQGASETFAIALEGTEGNRKQMAGFESAYVALSRMKQHVQVYTDNRQGWTDAINNAVQKGTAHDVFEPKPDREVMNAERLFSTARELRDVAAGRAVLRQAGLAGGDSPARFIAPGRKYPQPYVALPAFDRNGKSAGIWLNPLTTDDGNGLRGFSGEGRVKGSGDAQFVALQGSRNGESLLADNMQEGVRIARDNPDSGVVVRIAGEGRPWNPGAITGGRVWGDIPDNSVQPGAGNGEPVTAEVLAQRQAEEAIRRETERRADEIVRKMAENKPDLPDGKTEQAVREIAGQERDRAAITEREAALPESVLRESQREREAVREVARENLLQERLQQMERDMVRDLQKEKTLGGD
**Q.** For B1, which Km [12] is on record?
**A.** 0.294 µM

**Q.** And the Vmax [12]?
**A.** 0.51 nM/s
